Experimental findings from ChEMBL document CHEMBL4477204, “Tetrahydroisoquinoline-Derived Urea and 2,5-Diketopiperazine Derivatives as Selective Antagonists of the Transient Receptor Potential Melastatin 8 (TRPM8) Channel Receptor and Antiprostate Cancer Agents” (J Med Chem, 2016) are described below.

By IC50 is commonly meant the concentration that gives 50% inhibition. In general, CLint scaled refers to the capacity of the preparation to metabolise the compound, expressed as a volume cleared per time. Read a high CLint scaled as rapid turnover.

The source made the active and inactive calls. The rule behind the calls is not given here.

For series [1], the target named is Transient receptor potential cation channel subfamily A member 1 (Rattus norvegicus) (UniProt Q6RI86). Put plainly: Antagonist activity at recombinant rat TRPA1 expressed in HEK293 cells assessed as inhibition of AITC-induced intracellular calcium accumulation up to 10 uM preincubated for 5 mins followed by AITC addition by Fluo-4-AM probe-based spectrofluorimetric assay. The format is cell-based. In short, it runs like this:
(§1)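 HEK-293 cells stably expressing the listed TRP channel (human TRPV1; rat TRPM8, TRPA1, TRPV2, TRPV3 or TRPV4) were Fluo-4-AM loaded (4 µM, 1 h, 25 °C) and suspended in Tyrode's buffer pH 7.4. Compound was added 5 min before agonist: icilin 0.25 µM (TRPM8), capsaicin 0.1 µM (TRPV1), AITC 100 µM (TRPA1), LPC 3 µM (TRPV2), thymol 100 µM (TRPV3), 4α-PDD 1 µM (TRPV4). Agonist alone was taken as 100%. IC50 from sigmoidal fit, at least triplicate.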
In general terms: Calcium flux is commonly read through the fluorescence of an indicator in the cells.

Series [2] concerns LNCaP. As to the kind of experiment: Induction of apoptosis in human LNCAP cells assessed as increase in caspase3/7 activity at 10 uM after 72 hrs by caspase-glo 3/7 chemiluminescence assay relative to control. It counts as functional. In short, it runs like this:
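LNCaP cells were cultured 72 h with 10 µM compound or vehicle, then washed with PBS. Caspase-Glo 3/7 reagent was added to 1×10^4 cells/assay, incubated 1 h at room temperature in the dark, and luminescence was read. Vehicle blank was subtracted; runs were in triplicate. Camptothecin 0.1 µg/mL plus anti-Fas 0.2 µg/mL for 24 h served as the apoptosis reference.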

The target of series [3] is T1, Heat sensitive channel TRPV3 (Rattus norvegicus) (UniProt Q4QYD9).
T1 sequence (whole entry): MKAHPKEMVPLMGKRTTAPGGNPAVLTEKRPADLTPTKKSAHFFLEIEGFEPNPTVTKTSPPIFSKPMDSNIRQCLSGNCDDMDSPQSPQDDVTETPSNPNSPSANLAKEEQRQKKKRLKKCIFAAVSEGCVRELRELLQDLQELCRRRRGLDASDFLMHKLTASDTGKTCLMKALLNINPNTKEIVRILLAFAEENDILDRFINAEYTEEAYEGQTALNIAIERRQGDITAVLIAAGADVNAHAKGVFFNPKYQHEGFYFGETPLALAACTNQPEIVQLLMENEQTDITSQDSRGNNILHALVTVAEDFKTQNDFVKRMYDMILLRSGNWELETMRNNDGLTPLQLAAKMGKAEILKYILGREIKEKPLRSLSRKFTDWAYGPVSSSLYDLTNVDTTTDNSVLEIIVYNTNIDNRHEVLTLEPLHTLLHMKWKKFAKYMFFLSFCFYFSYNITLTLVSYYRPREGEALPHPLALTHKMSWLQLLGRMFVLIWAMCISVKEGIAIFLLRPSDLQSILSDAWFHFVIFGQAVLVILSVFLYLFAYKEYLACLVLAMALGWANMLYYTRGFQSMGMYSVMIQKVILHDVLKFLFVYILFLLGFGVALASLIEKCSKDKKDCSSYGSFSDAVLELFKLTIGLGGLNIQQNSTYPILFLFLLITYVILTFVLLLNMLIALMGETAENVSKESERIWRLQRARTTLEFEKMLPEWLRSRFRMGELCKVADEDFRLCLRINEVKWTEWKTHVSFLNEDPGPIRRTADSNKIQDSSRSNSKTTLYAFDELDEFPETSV
As to the kind of experiment: Antagonist activity at recombinant rat TRPV3 expressed in HEK293 cells assessed as inhibition of thymol-induced intracellular calcium accumulation up to 10 uM preincubated for 5 mins followed by thymol addition by Fluo-4-AM probe-based spectrofluorimetric assay. It counts as cell-based. Put shortly: as §1

In series [4] the target is Transient receptor potential cation channel subfamily V member 4 (Rattus norvegicus) (UniProt Q9ERZ8). Put plainly: Antagonist activity at recombinant rat TRPV4 expressed in HEK293 cells assessed as inhibition of 4alphaPDD-induced intracellular calcium accumulation up to 10 uM preincubated for 5 mins followed by 4alphaPDD addition by Fluo-4-AM probe-based spectrofluorimetric assay. The format is cell-based. In short, it runs like this:
as §1

Series [5] has as its target Transient receptor potential cation channel subfamily M member 8 (Rattus norvegicus, UniProt Q8R455). Put plainly: Antagonist activity at recombinant rat TRPM8 expressed in HEK293 cells assessed as inhibition of icilin-induced intracellular calcium accumulation preincubated for 5 mins followed by icilin addition by Fluo-4-AM probe-based spectrofluorimetric assay. It counts as cell-based. Put shortly:
as §1

A short description of series [6]: in vitro. As to conditions: C57BL/6, mouse, liver microsomes.
For series [7], the target named is Transient receptor potential cation channel subfamily V member 1 (Homo sapiens, UniProt Q8NER1). Put plainly: Antagonist activity at recombinant human TRPV1 expressed in HEK293 cells assessed as inhibition of capsaicin-induced intracellular calcium accumulation up to 10 uM […] preincubated for 5 mins followed by capsaicin addition by Fluo-4-AM probe-based spectrofluorimetric assay. It counts as cell-based. Put shortly:
as §1

The test system of series [8] is LNCaP. As to the kind of experiment: Cytotoxicity against human LNCAP cells assessed as reduction in cell viability by measuring fluorescence gated cells at 10 uM after 72 hrs by CBNF assay (reference value: 83.3%). The format is functional.
A short description of series [9]: Cytotoxicity against human PNT1A cells assessed as reduction in cell viability by measuring fluorescence gated cells at 10 uM after 72 hrs by CBNF assay (reference value: 94.1%). It counts as cell-based. As to conditions: read-out: Activity.
Series [10] has as its system CWR22R. As to the kind of experiment: Cytotoxicity against human 22Rv1 cells assessed as reduction in cell viability by measuring fluorescence gated cells at 10 uM after 72 hrs by CBNF assay (reference value: 81.3%). It counts as functional.

Sequence of Transient receptor potential cation channel subfamily A member 1 (Rattus norvegicus) (Q6RI86 whole entry): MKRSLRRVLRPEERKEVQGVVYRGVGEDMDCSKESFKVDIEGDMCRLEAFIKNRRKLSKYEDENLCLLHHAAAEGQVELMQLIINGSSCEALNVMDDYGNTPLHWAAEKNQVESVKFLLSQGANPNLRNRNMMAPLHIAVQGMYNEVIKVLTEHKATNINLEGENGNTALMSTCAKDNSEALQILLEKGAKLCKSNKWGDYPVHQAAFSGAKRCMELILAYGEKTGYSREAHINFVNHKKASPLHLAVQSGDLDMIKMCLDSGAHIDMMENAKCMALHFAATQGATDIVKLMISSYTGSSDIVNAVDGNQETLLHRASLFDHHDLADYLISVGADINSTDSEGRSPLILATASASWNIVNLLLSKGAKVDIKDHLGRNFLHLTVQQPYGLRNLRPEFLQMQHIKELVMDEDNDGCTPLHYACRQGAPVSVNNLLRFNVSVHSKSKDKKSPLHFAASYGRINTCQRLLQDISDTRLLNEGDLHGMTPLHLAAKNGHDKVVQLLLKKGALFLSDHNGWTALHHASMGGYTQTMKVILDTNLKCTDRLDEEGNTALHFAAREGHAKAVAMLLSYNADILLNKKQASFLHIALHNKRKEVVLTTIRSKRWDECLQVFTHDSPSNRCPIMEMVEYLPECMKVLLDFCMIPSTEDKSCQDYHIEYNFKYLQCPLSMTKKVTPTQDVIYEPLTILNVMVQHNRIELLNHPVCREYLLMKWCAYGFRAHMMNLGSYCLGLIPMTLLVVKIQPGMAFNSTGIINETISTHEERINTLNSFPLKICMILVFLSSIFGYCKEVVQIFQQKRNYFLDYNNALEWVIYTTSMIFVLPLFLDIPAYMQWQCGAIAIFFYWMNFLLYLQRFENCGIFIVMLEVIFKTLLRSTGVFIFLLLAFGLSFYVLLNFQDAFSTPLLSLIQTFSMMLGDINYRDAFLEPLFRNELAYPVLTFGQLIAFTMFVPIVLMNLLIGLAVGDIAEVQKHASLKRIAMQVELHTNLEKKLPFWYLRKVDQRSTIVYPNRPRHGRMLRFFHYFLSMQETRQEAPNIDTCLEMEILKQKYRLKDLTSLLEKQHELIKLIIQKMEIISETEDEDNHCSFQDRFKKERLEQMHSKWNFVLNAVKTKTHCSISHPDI
Sequence of Transient receptor potential cation channel subfamily V member 4 (Rattus norvegicus) (Q9ERZ8 whole entry): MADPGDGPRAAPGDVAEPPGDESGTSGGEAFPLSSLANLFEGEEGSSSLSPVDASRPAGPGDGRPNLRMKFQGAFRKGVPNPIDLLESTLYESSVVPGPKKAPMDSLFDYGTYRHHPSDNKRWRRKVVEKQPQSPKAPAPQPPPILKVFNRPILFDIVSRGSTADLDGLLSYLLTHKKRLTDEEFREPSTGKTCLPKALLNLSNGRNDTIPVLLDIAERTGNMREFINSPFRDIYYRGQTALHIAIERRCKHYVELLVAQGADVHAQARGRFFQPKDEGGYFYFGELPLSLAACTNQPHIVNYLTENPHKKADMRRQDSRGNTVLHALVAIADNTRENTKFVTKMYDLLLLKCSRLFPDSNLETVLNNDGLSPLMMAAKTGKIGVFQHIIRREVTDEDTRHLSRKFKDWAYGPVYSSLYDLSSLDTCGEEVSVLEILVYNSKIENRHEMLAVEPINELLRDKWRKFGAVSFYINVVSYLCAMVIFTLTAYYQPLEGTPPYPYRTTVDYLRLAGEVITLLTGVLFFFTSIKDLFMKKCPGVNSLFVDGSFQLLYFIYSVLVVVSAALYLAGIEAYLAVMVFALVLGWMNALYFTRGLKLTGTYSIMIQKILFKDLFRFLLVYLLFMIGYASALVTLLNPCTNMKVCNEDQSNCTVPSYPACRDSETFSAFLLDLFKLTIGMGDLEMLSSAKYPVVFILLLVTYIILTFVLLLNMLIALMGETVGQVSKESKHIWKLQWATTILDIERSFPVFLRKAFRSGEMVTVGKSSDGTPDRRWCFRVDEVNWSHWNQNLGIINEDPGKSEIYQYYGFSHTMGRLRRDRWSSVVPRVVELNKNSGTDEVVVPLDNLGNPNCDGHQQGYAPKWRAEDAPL
Sequence of Transient receptor potential cation channel subfamily V member 1 (Q8NER1 whole entry): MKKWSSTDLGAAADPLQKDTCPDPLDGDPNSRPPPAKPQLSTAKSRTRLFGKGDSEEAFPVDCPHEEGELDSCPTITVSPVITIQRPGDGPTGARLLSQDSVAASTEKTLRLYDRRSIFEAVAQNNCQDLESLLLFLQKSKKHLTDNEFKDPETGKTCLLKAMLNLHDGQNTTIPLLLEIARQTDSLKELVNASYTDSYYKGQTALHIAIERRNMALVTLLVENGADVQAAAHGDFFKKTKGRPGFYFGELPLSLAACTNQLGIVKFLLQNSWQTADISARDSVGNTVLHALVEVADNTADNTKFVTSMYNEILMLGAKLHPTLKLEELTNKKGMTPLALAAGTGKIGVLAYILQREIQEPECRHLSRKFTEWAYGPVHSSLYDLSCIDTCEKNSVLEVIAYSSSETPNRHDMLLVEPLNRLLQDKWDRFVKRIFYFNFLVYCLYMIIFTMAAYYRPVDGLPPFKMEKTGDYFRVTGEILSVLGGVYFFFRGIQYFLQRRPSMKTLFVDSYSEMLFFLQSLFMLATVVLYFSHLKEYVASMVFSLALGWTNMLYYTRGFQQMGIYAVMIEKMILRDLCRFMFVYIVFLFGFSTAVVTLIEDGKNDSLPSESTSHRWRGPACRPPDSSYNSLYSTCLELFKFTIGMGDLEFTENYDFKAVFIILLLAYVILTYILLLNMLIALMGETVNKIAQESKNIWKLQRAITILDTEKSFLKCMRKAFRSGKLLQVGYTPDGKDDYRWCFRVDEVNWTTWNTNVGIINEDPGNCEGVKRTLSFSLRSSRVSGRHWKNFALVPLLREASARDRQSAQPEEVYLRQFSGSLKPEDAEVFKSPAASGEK
Sequence of Transient receptor potential cation channel subfamily M member 8 (Q8R455 whole entry): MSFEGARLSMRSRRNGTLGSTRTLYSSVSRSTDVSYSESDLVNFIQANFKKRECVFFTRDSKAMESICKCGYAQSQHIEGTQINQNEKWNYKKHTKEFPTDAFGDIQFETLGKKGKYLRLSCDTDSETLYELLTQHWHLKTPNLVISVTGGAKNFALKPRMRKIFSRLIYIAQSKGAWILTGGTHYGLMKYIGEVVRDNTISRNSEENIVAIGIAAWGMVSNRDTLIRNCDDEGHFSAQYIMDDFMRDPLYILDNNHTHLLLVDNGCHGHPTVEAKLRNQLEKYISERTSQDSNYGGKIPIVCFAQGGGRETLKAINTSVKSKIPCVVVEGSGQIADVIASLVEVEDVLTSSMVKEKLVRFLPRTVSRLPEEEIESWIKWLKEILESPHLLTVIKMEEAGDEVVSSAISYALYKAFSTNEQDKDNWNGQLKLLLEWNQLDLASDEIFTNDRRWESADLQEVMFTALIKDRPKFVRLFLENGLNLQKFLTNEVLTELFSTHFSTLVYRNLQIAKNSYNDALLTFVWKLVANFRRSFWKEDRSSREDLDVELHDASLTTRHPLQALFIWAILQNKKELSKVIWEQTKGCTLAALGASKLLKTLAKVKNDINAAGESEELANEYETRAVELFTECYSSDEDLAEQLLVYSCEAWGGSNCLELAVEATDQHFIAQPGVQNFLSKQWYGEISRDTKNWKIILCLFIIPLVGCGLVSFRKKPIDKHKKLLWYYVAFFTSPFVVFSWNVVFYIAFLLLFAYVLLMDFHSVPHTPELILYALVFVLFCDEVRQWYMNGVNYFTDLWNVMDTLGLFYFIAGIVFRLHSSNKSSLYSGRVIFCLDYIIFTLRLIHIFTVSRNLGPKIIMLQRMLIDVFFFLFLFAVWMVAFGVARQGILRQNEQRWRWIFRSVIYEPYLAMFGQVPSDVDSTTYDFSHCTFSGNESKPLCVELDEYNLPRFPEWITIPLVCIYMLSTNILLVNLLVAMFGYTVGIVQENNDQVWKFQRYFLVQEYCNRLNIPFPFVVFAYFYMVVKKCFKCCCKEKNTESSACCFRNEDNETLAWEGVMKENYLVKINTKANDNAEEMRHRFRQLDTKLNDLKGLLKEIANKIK

On to `COc1cc(/C=C2\NC(=O)[C@@H]3Cc4c(OC)c(C)c(OC)c(OC)c4[C@@H](c4ccccc4)N3C2=O)c(OC)c(C)c1OC`, for which the inhibition entry in [1], in series [3], in series [4] and in [7] was “inactive” in each case. The Activity in [2] is 200%. In series [5], the IC50 stood at 620 nM. The compound also had a CLint scaled at 1 h, 3 µM in series [6] of 15.6 mL/min/kg.
With `COc1cc2c(cc1OC)[C@H](c1ccccc1)N(C(=O)N1CCc3cc(OC)c(OC)cc3[C@@H]1c1ccccc1)CC2` (racemic), the inhibition result in [1], in series [3], in series [4] and in series [7] was “inactive” each time. For the same compound, the Activity in series [2] worked out at 220%. For the same compound, the IC50 in series [5] was determined as 500 nM.
Regarding `COc1cc2c(cc1OC)[C@H](c1ccc(F)cc1)N(C(=O)N1CCc3cc(OC)c(OC)cc3[C@@H]1c1ccc(F)cc1)CC2` (racemic), the inhibition result in series [1], in series [3], in series [4] and in series [7] was “inactive” in each case. Also, the Activity in series [2] is recorded as 198%; in series [8], 54.4%; in [10], 82.2%. Further, the viability at 72 h, 10 µM in [9] was 92.7%. In addition, the IC50 in [5] was determined as 72 nM. In series [6], this compound returned a CLint scaled at 1 h, 3 µM of 75.2 mL/min/kg.
On to `COc1cc2c(cc1OC)[C@H](c1ccc(Cl)cc1)N(C(=O)N1CCc3cc(OC)c(OC)cc3[C@@H]1c1ccc(Cl)cc1)CC2` (racemic), for which the inhibition entry in [1], in [3], in series [4] and in series [7] was “inactive” throughout. Also, the Activity in [2] came out at 190%. The concentration for half-maximal inhibition (IC50) in series [5] was 430 nM.
